High-throughput results as filed in PubChem BioAssay.
TRPC4 agonist = TRPC4 (mouse) channel activation. Q9QUQ5. HEK293 TRPC4beta/mu-opioid, Fluo4 calcium fluorescence; active compounds read high. B-score at 10 µM. hit rate 0.49% among 310,000. AID 2237;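 active = B-score above 5 SD of library B-scores, and initial fluorescence ratio not above library mean plus 5 SD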;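 note: positive B-score marks a calcium rise read as TRPC4 activation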
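Assay system: HEK293 stable line with TRPC4beta plus mu-opioid receptor. Times: dye 45 min RT, read 110 s. Measured by: kinetic Fluo4 calcium fluorescence. Measure: B score of integrated ratio. Controls: assay buffer as low control, maximal DAMGO as high control.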
TRPC4 block = TRPC4 (mouse) channel inhibition; Q9QUQ5; AID 2247; B-score at 10 µM; hit rate 0.39% among 300,000; HEK293 TRPC4beta/mu-opioid, DAMGO-evoked Fluo4 calcium flux; active compounds read low;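 active = B-score over 3 SD under the library average, no early fluorescence shift, positive overall ratio signal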
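Signal: kinetic Fluo4 fluorescence imaging of calcium influx. Material: stable TRPC4beta/mu-opioid receptor HEK293 cells. Probe or stimulus: DAMGO in two steps, submaximal then maximal.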
TRPC4 potent = allosterically enhances the mouse TRPC4 cation channel; AID 2227; Q9QUQ5; B-score at 10 µM; hit rate 0.42% among 310,000; HEK293 TRPC4beta/mu-opioid, DAMGO EC20, Fluo-4 Ca2+ flux; active compounds read high;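 active = B-score of calcium response area above 5 SD of library B-scores, with initial fluorescence ratio within 5 SD of library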;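 note: B-score of integrated fluorescence ratio over time as area under calcium response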
TRPC6 inhibitor = blocks the mouse TRPC6 cation channel; HEK293-TRPC6, membrane potential dye, ACh-evoked depolarization; active compounds read low; AID 2553; B-score at 10 µM; hit rate 1.1% among 310,000;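 active = B-score under library mean minus 3 SD, initial fluorescence not abnormally high, positive integrated signal ratio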;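 note: B-score derived from integrated fluorescence ratio over the kinetic read; more negative B-score means stronger inhibition of depolarization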
Target sequence (Q61143 whole entry, looked up): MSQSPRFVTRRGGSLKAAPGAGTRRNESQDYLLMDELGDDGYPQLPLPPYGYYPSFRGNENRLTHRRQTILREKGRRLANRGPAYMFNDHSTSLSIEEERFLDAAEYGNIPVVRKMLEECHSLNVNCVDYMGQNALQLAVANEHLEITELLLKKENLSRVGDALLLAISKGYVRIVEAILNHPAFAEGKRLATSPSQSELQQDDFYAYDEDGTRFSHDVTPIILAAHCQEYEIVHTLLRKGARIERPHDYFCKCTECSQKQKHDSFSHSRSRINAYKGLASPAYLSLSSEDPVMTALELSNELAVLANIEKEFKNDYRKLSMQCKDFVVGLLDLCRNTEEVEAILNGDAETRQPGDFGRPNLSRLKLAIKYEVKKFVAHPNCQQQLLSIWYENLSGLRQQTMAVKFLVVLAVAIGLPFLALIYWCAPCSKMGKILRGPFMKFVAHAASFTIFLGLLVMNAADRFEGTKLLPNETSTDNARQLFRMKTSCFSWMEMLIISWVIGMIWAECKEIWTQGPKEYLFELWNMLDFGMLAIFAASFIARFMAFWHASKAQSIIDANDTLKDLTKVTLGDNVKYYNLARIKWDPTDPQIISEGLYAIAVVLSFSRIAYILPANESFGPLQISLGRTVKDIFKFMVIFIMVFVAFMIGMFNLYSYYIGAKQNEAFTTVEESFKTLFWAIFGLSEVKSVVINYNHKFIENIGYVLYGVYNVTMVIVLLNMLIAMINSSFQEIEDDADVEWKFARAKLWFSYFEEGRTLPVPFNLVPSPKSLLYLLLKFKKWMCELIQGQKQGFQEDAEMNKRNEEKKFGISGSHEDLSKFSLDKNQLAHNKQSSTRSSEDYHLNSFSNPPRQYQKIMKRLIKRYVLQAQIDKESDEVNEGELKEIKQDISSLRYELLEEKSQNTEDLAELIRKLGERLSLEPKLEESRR
TRPC6 act = activates the mouse TRPC6 cation channel; Q61143; HEK293-TRPC6 membrane potential dye fluorescence; active compounds read high; B-score at 10 µM; hit rate 0.13% among 310,000;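 active = B-score of the integrated fluorescence ratio above library mean plus 3 SD, and starting fluorescence ratio within library mean plus 5 SD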;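 note: higher score means more depolarization so channel activation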
TRPC4 sel inh 2 = mouse TRPC4 off-target activity of TRPC6 inhibitors, second screen | shares compounds with TRPC6 inhibitor | HEK293 TRPC4/MOR, membrane potential dye fluorescence; channel activated by saturating DAMGO dose | inhibition, % at 10 µM | hit rate 42% among 920 | AID 2776;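 active = compounds whose fluorescence signal differed from control wells by over 3 SD, either direction, in both duplicate plates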
TRPC4 spec = tests whether TRPC6 inhibitors also affect mouse TRPC4. shares compounds with TRPC6 inhibitor. HEK293 TRPC4/mu-opioid, membrane potential fluorescence. activity change, negative = inhibition, % at 10 µM. hit rate 61% among 920. AID 2777;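 active = rise or fall in signal beyond 3 SD of buffer-only wells in both replicate plates, either sign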;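 note: integrated kinetic ratio of fluorescence range over baseline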
HEK293 MPD ctr 2-1 = second check of TRPC6 inhibitor effects in parental HEK293 cells; shares compounds with TRPC6 inhibitor; parental HEK293 membrane potential dye fluorescence; maximal acetylcholine challenge after compound addition; signal change vs control, % at 10 µM; hit rate 31% among 920; AID 2779;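 active = membrane potential signal moving either way by over 3 SD of the maximum-effect control, in both duplicate plates, meaning non-specific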
HEK293 MPD ctr-1 = parental HEK293 nonspecific activity of TRPC6 inhibitors | shares compounds with TRPC6 inhibitor | hit rate 60% among 920 | membrane potential signal change, % at 10 µM | parental HEK293 membrane potential dye fluorescence;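 active = membrane potential signal shifting up or down by more than 3 SD of buffer-only wells, on both duplicate plates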
HEK293 MPD ctr-2 = counter-screen for TRPC6 modulators: effect in parental HEK293 cells | shares compounds with TRPC6 inhibitor | membrane potential dye fluorescence | membrane potential signal change, % at 10 µM | hit rate 51% among 2,400 | AID 488924;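 active = membrane potential signal moves up or down beyond 5 SD from buffer-only wells, on both duplicate plates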
HEK293 MPD ctr 2-2 = parental HEK293 nonspecific activity of TRPC6 modulators, second screen | shares compounds with TRPC6 inhibitor | membrane potential dye fluorescence; after compound, maximal acetylcholine stimulation | inhibition, % at 10 µM | hit rate 14% among 2,400 | AID 488926;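 active = membrane potential signal drops by more than 5 SD from the mean control signal, in both duplicate plates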;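 note: plate controls were acetylcholine ECmax control wells for no effect and buffer only wells for full effect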
TRPC4/MOR mod = selectivity of TRPC6 modulators against mouse TRPC4; HEK293 TRPC4/mu-opioid, membrane potential fluorescence; AID 488927; shares compounds with TRPC6 inhibitor; hit rate 69% among 2,400; percent change from control (negative = decrease, positive = increase), % at 10 µM;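 active = membrane potential signal moved up or down beyond 5 SD of buffer control wells, in both duplicate plates, actives on both sides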;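 note: plate controls were assay buffer wells for no effect and DAMGO maximal-effect wells for full effect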
TRPC4/MOR inh 2 = second check of whether TRPC6 modulators also affect mouse TRPC4; HEK293 TRPC4/mu-opioid, membrane potential dye fluorescence; stimulated with maximal-effect DAMGO; inhibition, % at 10 µM; hit rate 55% among 2,400; shares compounds with TRPC6 inhibitor; AID 488928;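 active = drop in membrane potential signal beyond 5 SD of the control wells in both duplicate plates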;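 note: TRPC4 counter screen for TRPC6 hits run under conditions tuned for TRPC6 not TRPC4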
TRPC6 block conf = confirmation of mouse TRPC6 inhibitors. AID 488960. shares compounds with TRPC6 inhibitor. hit rate 43% among 3,300. inhibition, % at 10 µM. HEK293-TRPC6, membrane potential dye, ACh-evoked depolarization;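 active = fluorescence ratio falls more than 5 SD below the full-stimulation control mean, in both duplicate runs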;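 note: integrated fluorescence ratio of peak minus minimum over baseline after agonist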
TRPC6 act conf = confirmation of mouse TRPC6 activators; shares compounds with TRPC6 inhibitor; HEK293-TRPC6 membrane potential dye fluorescence, FDSS; activation, % at 10 µM; hit rate 11% among 2,800; AID 488961;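 active = ratio signal rise beyond 5 SD above unstimulated control wells' mean, seen in both duplicate runs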;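 note: plate controls were buffer EC0 wells for no effect and acetylcholine ECmax response for full effect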
The depositor's hits bear a star; i = inactive; . = no result shown. Most compounds without a hit are left out; they make up all but 2.3% or so of the library.

SMILES | TRPC4 agonist | TRPC4 block | TRPC4 potent | TRPC6 inhibitor | TRPC6 act | HEK293 MPD ctr-2 | HEK293 MPD ctr 2-2 | TRPC4/MOR mod | TRPC4/MOR inh 2 | TRPC6 block conf | TRPC6 act conf | others
O=C(OCc1nnc(-c2ccccc2)o1)c1ccc2c(c1)OCCO2 | i | i | i | -5.75* | i | i | i | 12.5%* | i | i | .
COc1cc(SC)ccc1C(=O)Nc1ccc2c(c1)OCCO2 | i | i | i | i | i | . | . | . | . | . | .
CCOC(=O)N1CCN(Cc2nc(-c3ccc(Cl)cc3)no2)CC1 | i | i | i | -8.88* | i | . | . | . | . | i | . | TRPC4 sel inh 2=i;TRPC4 spec=i;HEK293 MPD ctr 2-1=i;HEK293 MPD ctr-1=i
N=C1c2ccccc2CN1NC(=O)c1cccc(S(=O)(=O)N2CCOCC2)c1 | i | i | i | i | i | . | . | . | . | . | .
O=C1c2cccc3cccc(c23)C(=O)N1CC1CCN(CC(O)COc2ccc3ccccc3c2)CC1 (stereo not drawn) | i | i | i | i | i | . | . | . | . | . | .
Cc1ccc(C(=O)c2ccccc2C(=O)OCC(=O)Nc2cccc([N+](=O)[O-])c2)cc1 | i | i | i | -6.49* | i | i | i | i | i | i | i
CN(C)S(=O)(=O)c1cccc(C(=O)Nc2ccc(S(=O)(=O)N3CCCC3)cc2)c1 | i | . | i | -5.24* | i | i | i | i | i | i | i
Cc1nc2c(C)cccc2c2c1CCN2c1ccccc1F | i | i | i | -5.82* | i | -143.0%* | i | -20.0%* | 58.0%* | 49.5%* | i
COc1ccccc1CNC(=O)COC(=O)c1cc([N+](=O)[O-])ccc1N1CCOCC1 | i | i | i | -5.07* | i | i | i | 14.0%* | i | i | .
CN(CC(=O)Nc1cccc(F)c1)C(=O)CCCN1C(=O)c2cccc3cccc(c23)C1=O | i | i | i | i | i | . | . | . | . | . | .
CC(=O)N1c2ccc(S(=O)(=O)N3CCC(C(=O)Nc4cccc(Cl)c4)CC3)cc2CC1C (stereo not drawn) | i | i | i | i | i | . | . | . | . | . | .
CCCNC(=O)CN1C(=O)COc2ccc(S(=O)(=O)N3CC(C)CC(C)C3)cc21 (stereo not drawn) | i | i | i | i | i | . | . | . | . | . | .
N=c1c(C(=O)NCc2ccc(F)cc2)cc2c(=O)n3ccccc3nc2n1Cc1cccnc1 | i | i | i | -5.76* | i | i | i | -33.5%* | i | 51.5%* | i
O=C(CSc1nnc(C2CC2)n1Cc1ccccc1)c1cc2ccccc2o1 | i | i | i | -5.23* | i | 169.0%* | i | 24.0%* | i | i | .
CC(C)Nc1ccc(Cl)cc1[N+](=O)[O-] | i | i | i | i | i | . | . | . | . | . | .
COc1nc(N(c2ccccc2)c2ccccc2)nc(-n2ccnc2)n1 | i | i | i | i | 11.5* | 372.5%* | 59.0%* | 64.0%* | i | i | 132.5%*
COC1=C(Nc2ccccc2OC)C(=O)c2ccccc2C1=O | i | i | i | -5.82* | i | -91.0%* | i | -23.5%* | 38.5%* | i | i
CCOC(=O)Cn1cnc(-c2ccc([N+](=O)[O-])cc2)c1 | i | i | i | i | i | . | . | . | . | . | .
Cc1cc(C(F)(F)F)nc(SCCN2CCCCC2)c1C#N | i | i | i | i | i | . | . | . | . | . | .
CC1C/C(=N/Nc2nc3ccccc3[nH]2)CC(C)(C)C1 (stereo not drawn) | i | i | i | -5.42* | i | i | i | i | 48.0%* | i | i
COc1ccccc1/C=C/c1onc(C)c1S(=O)(=O)N1CCC(C(=O)NC(C)C)CC1 | i | i | i | i | i | . | . | . | . | . | .
CCOC(=O)Cc1csc(NC(=O)NC2(C(F)(F)F)Oc3ccc(Cl)cc3O2)n1 (stereo not drawn) | i | i | i | i | i | . | . | . | . | . | .
COCCC(=O)Nc1ccc2c(c1)CN(C(=O)c1ccc(CSC)o1)CC2 | i | i | i | i | i | . | . | . | . | . | .
CCCSc1nnc2n(-c3ccccc3OC)c(=O)c3c4c(sc3n12)CCC4 | i | i | i | i | i | . | . | . | . | . | .
Cc1ccc(CNC(=O)Cn2ccc3cc(S(=O)(=O)N4CCCC4)ccc32)o1 | i | i | i | i | i | . | . | . | . | . | .
Cc1cccc(NC(=O)CCNC(=O)c2ccc(Br)cc2)c1 | i | i | i | i | i | . | . | . | . | . | .
CCN(CC)CCn1c2ccccc2c2cnc(N)c(C#N)c21 | i | -6* | i | -7.23* | i | . | . | . | . | i | i | TRPC4 sel inh 2=i;TRPC4 spec=-12.1%*;HEK293 MPD ctr 2-1=i;HEK293 MPD ctr-1=-197.5%*
Cc1nc2c(C(=O)N3CCCCC3)cnn2c(C)c1Cc1ccccc1F | i | i | i | -10.9* | 21.8* | 147.0%* | i | 28.5%* | 30.0%* | 114.0%* | 177.5%*
